Six molecules from ChEMBL document CHEMBL1152226 (Bioorg Med Chem, 2008) can be followed below.

For data set [1], the target named is Inosine-5'-monophosphate dehydrogenase 1 (Homo sapiens, UniProt P20839). In words: Inhibition of human IMPDH1. An outline of the steps:
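Run in duplicate with IMPDH type 1 (100 nM; line 2) or type 2 (30 nM; line 3) in 50 mM Tris pH 8.0, 100 mM KCl, 1 mM DTT, with IMP and NAD substrates. Inhibitors were added from DMSO to 1% final. At 25 °C, NADH formation was followed at 340 nm. Ki(app) came from fitting steady-state velocities versus inhibitor concentration to the Morrison equation.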

Data set [2] deals with Inosine-5'-monophosphate dehydrogenase 2 (Homo sapiens, UniProt P12268). As to the kind of experiment: Inhibition of human IMPDH2.
Another data set concerns K562. In words: Antiproliferative activity against human K562 cells after 72 hrs by MTS assay. The class given is functional, cell-based.
Data set [3] is described as follows: Selectivity ratio of IC50 for human K562 cells to Ki for human IMPDH2. The class given is ADME, cell-based.

Chain of Inosine-5'-monophosphate dehydrogenase 1 (P20839 whole entry): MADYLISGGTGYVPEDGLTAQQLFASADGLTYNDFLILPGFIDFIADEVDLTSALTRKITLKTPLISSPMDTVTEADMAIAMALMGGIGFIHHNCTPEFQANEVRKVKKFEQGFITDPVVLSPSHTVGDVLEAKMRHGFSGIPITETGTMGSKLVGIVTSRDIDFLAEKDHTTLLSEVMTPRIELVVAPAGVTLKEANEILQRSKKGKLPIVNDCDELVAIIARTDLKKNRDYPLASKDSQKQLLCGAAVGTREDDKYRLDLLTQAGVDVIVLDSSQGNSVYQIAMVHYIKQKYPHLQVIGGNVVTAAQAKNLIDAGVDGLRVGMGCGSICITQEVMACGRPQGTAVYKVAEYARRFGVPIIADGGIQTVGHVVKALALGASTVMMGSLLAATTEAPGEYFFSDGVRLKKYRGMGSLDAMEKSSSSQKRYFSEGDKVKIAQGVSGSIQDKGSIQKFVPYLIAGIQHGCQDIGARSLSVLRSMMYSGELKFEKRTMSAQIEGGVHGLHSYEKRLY

As for `COc1cc(C/C=C(\C)CCC(=O)O)ccc1-c1cnco1`, the values for the Ki in data set [1] and in data set [2] were 42.8 µM and 14.3 µM, respectively. The same molecule had an IC50 in the data set with K562 (Homo sapiens, K562, 72 h) of over 100 µM.

For `COc1ccc(C/C=C(\C)CCC(=O)O)cc1-c1cnco1`, the inhibitory constant (Ki) in data set [1] is 20.8 µM; in data set [2] it was 8.7 µM. The IC50 with K562 (Homo sapiens, K562, 72 h) is over 100 µM.

For `COc1c(C/C=C(\C)CCC(=O)O)cc(-c2cnco2)c(OC)c1C`, the inhibition constant (Ki) in data set [1] and in data set [2] was over 100 µM in each case.

For `COc1cc(OC)c(-c2cnco2)cc1C/C=C(/C)CCC(=O)O`, the Ki in data set [1] came out at 97.3 µM; in data set [2] it was 30.1 µM. For the same molecule, it took 71 µM to reach half-maximal inhibition in the data set with K562 (Homo sapiens, K562, 72 h) (IC50).

On to `COc1cc(OC)c(-c2cnco2)cc1C/C=C(\C)CCC(=O)O` (stereo in doubt; 3), for which the Ki in data set [1] was found to be 16 µM; in data set [2], 4.3 µM. Also, in data set [3], the Ratio amounted to 10. In the data set with K562 (Homo sapiens, K562, 72 h), this molecule came in with an IC50 of 56 µM.

`COc1cc(OC)c(-c2cnco2)cc1C/C=C(\C)CCC(=O)O` (stereo in doubt; 3-E): the results for the Ki in data set [1] and in data set [2] were 10.3 µM and 2.3 µM, respectively. Further, the IC50 in the data set on K562 (k562) worked out at 88 µM.
